Our source for the folding enthalpy and Tm values is the array DNA melting data of Ke et al. (doi:10.1101/2024.01.08.574731).

Series [1] can be described thus: folding enthalpy; higher = less favourable; fluorescence melt of hairpins on a sequencing array, two-state fit. The following applies: sodium 0.088 M. An outline of the steps:
(§1)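 Bootstrapped two-state fits yielded melting temperature and folding enthalpy for library hairpins. Cy3 fluorescence, with annealed Cy3 and quencher oligos, was imaged on a sequenced MiSeq flow cell in 50 mM Na-HEPES pH 8.0, 25 mM NaCl in 2.5 °C steps up to 60 °C, and normalised to pre-quench Cy3 and to control constructs. Four replicates were combined by inverse variance, and fitted temperatures were raised by 9.35 °C to match UV melts.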

A short description of series [2]: melting temperature; fluorescence melt of hairpins on a sequencing array, two-state fit, raised by 9.35 °C to match UV melts. The following applies: sodium 0.088 M. An outline of the steps:
as §1

Take GCACACGAAAGTGGTTGC ((((((....)))..))): the folding enthalpy in series [1] was -15.5 kcal/mol. Further, the Tm in series [2] amounted to 45.9 °C.

Turning to GCACACGAAAGTGTCTGC ((((((....)))..))), the folding enthalpy in series [1] is -15.3 kcal/mol. Further, the Tm in series [2] was found to be 42 °C.

As for GCACACTCGAAAGAGTGC (((..(((....)))))), in series [1], the folding enthalpy is -9.86 kcal/mol. The Tm in series [2] stood at 38 °C.

GCACAGAAATGTGC (((((....))))): the folding enthalpy in series [1] was -33.9 kcal/mol. In series [2], the Tm worked out at 57.2 °C.

GCACAGACGAAAGTCTGC (((..(((....)))))): the folding enthalpy in series [1] is -8.42 kcal/mol. Moreover, in series [2], the Tm turned out to be 34.5 °C.

GCACAGCCGAAAGGCTGC (((..(((....)))))): the folding enthalpy in series [1] is -6.1 kcal/mol. The Tm in series [2] is 39.9 °C.

For the sequence GCACAGCGAAAGCAATGC (((..((....))..))), the folding enthalpy in series [1] was -10.9 kcal/mol. The Tm in series [2] came to 37.3 °C.

For GCACAGCGAAAGCATTGC (((..((....))..))), the folding enthalpy in series [1] was -14.4 kcal/mol. Moreover, in series [2], the Tm turned out to be 38.2 °C.

For GCACAGCGAAAGCCGCGC ((.(.((....)).).)), in series [1], the folding enthalpy was -20.3 kcal/mol. In series [2], the Tm was found to be 46.5 °C.

Take GCACAGCGAAAGCGCTGC (((..((....))..))): the folding enthalpy in series [1] was -14.8 kcal/mol. Further, the Tm in series [2] turned out to be 49.2 °C.

Regarding GCACAGCGAAAGCTATGC (((.(((....))).))), in series [1], the folding enthalpy is -40.8 kcal/mol. Also, the Tm in series [2] is 49.5 °C.

In the case of GCACAGCGAAAGCTTAGC ((..(((....)))..)), the folding enthalpy in series [1] was -10.9 kcal/mol. Also, the Tm in series [2] was 31.8 °C.

In the case of GCACAGCGAAAGCTTGC (((.(((....)))))), the folding enthalpy in series [1] was -20.1 kcal/mol. Further, in series [2], the Tm came to 51.5 °C.

For GCACAGCGAAAGCTTGGC ((..(((....)))..)), the folding enthalpy in series [1] was -15.4 kcal/mol. Further, in series [2], the Tm is 47.5 °C.

GCACAGGCGAAAGCCTGC (((..(((....)))))): the folding enthalpy in series [1] was -6.09 kcal/mol. In addition, the Tm in series [2] is 42.6 °C.

Consider GCACAGGGAAACCTGCGC ((.((((....)))).)), for which the folding enthalpy in series [1] was -44.3 kcal/mol. In addition, the Tm in series [2] was determined as 51.8 °C.

For the sequence GCACAGGGAAACTTGTGC (((((.(....).))))), the folding enthalpy in series [1] was -34.7 kcal/mol. In addition, the Tm in series [2] came to 52.1 °C.

Consider GCACATCGAAAGATATGC (((.(((....))).))), for which the folding enthalpy in series [1] was -30.2 kcal/mol. The Tm in series [2] came out at 42.9 °C.

On to GCACATCGAAAGATTGC (((.(((....)))))), for which, in series [1], the folding enthalpy is -27.9 kcal/mol. In series [2], the Tm was determined as 46 °C.

For GCACATGAAAATGTGC ((((((....)))))), the folding enthalpy in series [1] was -39.8 kcal/mol. In addition, the Tm in series [2] was determined as 62.4 °C.

Consider GCACATGGAAACACGTGC ((((.((....)).)))), for which the folding enthalpy in series [1] was -41 kcal/mol. Also, the Tm in series [2] is 46.7 °C.

Regarding GCACCAACGAAAGTTTGC (((..(((....)))))), the folding enthalpy in series [1] is -13.5 kcal/mol. For the same sequence, the Tm in series [2] is 27.9 °C.

In the case of GCACCACGAAAGTGCTGC (((.(((....))).))), the folding enthalpy in series [1] was -25.2 kcal/mol. Moreover, in series [2], the Tm is 50.5 °C.

Turning to GCACCAGGAAACCAGTGC ((((..(....)..)))), the folding enthalpy in series [1] is -30.5 kcal/mol. In series [2], the Tm stood at 39 °C.

On to GCACCCGAAAGGGCGTGC ((((((....)))..))), for which, in series [1], the folding enthalpy is -29.6 kcal/mol. Moreover, the Tm in series [2] worked out at 51.2 °C.

For the sequence GCACCCGAAAGGGGCTGC ((((((....)))..))), the folding enthalpy in series [1] was -17.9 kcal/mol. Besides, the Tm in series [2] worked out at 65.3 °C.

As for GCACCCGAAAGGGGGTGC ((((((....)))..))), in series [1], the folding enthalpy is -21 kcal/mol. In addition, the Tm in series [2] was found to be 66.8 °C.

In the case of GCACCCGAAAGGGTATGC ((((((....)))..))), the folding enthalpy in series [1] is -13.9 kcal/mol. Besides, the Tm in series [2] came out at 48.3 °C.

Consider GCACCCGAAAGGGTCTGC ((((((....)))..))), for which, in series [1], the folding enthalpy was -13.3 kcal/mol. Besides, the Tm in series [2] is 49.1 °C.

For the sequence GCACCCGAAAGGGTTGC ((((((....))).))), in series [1], the folding enthalpy is -22.5 kcal/mol. For the same sequence, the Tm in series [2] is 63.3 °C.

With GCACCCGGAAACGAGTGC ((((.((....)).)))), the folding enthalpy in series [1] is -48.8 kcal/mol. Also, the Tm in series [2] is 51.6 °C.

Turning to GCACCGCGAAAGCATTGC (((..((....))..))), the folding enthalpy in series [1] is -10.3 kcal/mol. The Tm in series [2] amounted to 33.4 °C.

For the sequence GCACCGCGAAAGCCGAGC ((.(.((....)).).)), the folding enthalpy in series [1] was -12.9 kcal/mol. Besides, the Tm in series [2] was 39 °C.

For the sequence GCACCGCGAAAGCCGTGC ((((.((....)).)))), the folding enthalpy in series [1] was -31.1 kcal/mol. Also, the Tm in series [2] came out at 62.2 °C.

As for GCACCGCGAAAGCGCGGC ((..(((....)))..)), the folding enthalpy in series [1] is -11 kcal/mol. For the same sequence, the Tm in series [2] was found to be 45 °C.

Take GCACCGCGAAAGCTGGGC ((.(.((....)).).)): the folding enthalpy in series [1] was -19.1 kcal/mol. In addition, the Tm in series [2] is 57.5 °C.
